Laboratory results as given in ChEMBL document CHEMBL1156469 (2007).
Calls of active or inactive are those of the source. The calls are words filed in the database; no cut-off is given here.

Legend:
Osteoblast [1] = test: Effect on bone morphogenetic protein receptor 1B gene expression in rat primary osteoblast cells assessed as expression ratio of treated to untreated control by microarray analysis; type: functional
MC3T3-E1 [2] = test: Increase in osteocalcin mRNA levels in mouse MC3T3-E1 cells at 1 uM after 72 hrs by RT-PCR; type: functional, cell-based
Method in brief: (§1)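 Cells treated with 1 μm for 72 h; osteocalcin and osteopontin mRNA by RT-PCR, 30 cycles (95/52/72 °C, 1 min each), ethidium bromide–stained agarose gels; repeated at least twice from at least two cDNA preparations.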

Osteoblast [3] = test: Effect on procollagen 14alpha 1 gene expression in rat primary osteoblast cells assessed as expression ratio of treated to untreated control by microarray analysis; type: functional
Method in brief: (§2)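 Resveratrol-treated and vehicle-treated primary osteoblasts were profiled on a mouse osteogenesis-focused cDNA array (GEArray Q series) built to track gene expression during osteogenic differentiation. Each gene's signal in treated cells was expressed as a ratio to untreated control.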

[4] = Reversal of increase in pBMP2 expression in mouse MC3T3-E1 cells transfected with dominant-negative mutant Src expression vector at 1 uM by luciferase method; type: functional, cell-based
Method in brief: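 BMP-2 promoter activity measured by dual-luciferase assay and expressed relative to the untreated vector control.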

MDA-MB-231 [5] = test: Antiproliferative activity against human MDA-MB-231 cells at 1 uM by flow cytometry; type: functional, cell-based
Method in brief: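 Proliferation was measured by DNA flow cytometry. Incubations were run in triplicate across three separate experiments, and values are means ± S.D.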

[6] = target: Alkaline phosphatase (Rattus norvegicus) (UniProt Q9JKS8); test: Increase in ALP activity in rat primary osteoblast cells at 0.1 to 10 uM after 7 days; type: cell-based
Chain of Alkaline phosphatase (Rattus norvegicus) (Q9JKS8 as listed by the source): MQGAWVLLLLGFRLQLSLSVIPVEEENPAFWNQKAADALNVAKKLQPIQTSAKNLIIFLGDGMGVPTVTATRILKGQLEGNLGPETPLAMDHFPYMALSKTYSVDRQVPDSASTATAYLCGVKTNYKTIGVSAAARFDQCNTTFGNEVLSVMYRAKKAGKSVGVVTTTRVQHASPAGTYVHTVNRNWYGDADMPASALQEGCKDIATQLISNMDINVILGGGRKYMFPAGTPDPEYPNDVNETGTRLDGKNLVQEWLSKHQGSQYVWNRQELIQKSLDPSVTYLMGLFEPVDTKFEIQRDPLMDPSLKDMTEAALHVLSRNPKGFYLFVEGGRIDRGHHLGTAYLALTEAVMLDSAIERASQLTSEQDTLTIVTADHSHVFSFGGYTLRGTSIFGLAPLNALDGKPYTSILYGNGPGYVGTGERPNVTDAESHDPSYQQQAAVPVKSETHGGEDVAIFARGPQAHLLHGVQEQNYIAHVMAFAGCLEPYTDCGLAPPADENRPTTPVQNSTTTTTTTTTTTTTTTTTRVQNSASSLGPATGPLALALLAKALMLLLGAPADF

Osteoblast [7] = test: Effect on alkaline phosphatase 2 gene expression in rat primary osteoblast cells assessed as expression ratio of treated to untreated control by microarray analysis; type: functional
MDA-MB-231 [8] = test: Antitumor activity against human MDA-MB-231 cells xenografted in SCID mouse orthotropic model assessed as inhibition of 17beta estradiol-induced tumor formation at 10 mg/kg for 2 days; type: functional; set-up: scale not given: the % may be the effect or the level left
Method in brief: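 Tumor cells were inoculated orthotopically into the mammary fat pad of 6-week-old female SCID mice. […] Tumor volume was calculated as LW2/2. Tumor formation was scored as mice with tumors per total (20 per group), and tumor weight as mean ± S.D. Groups were compared by one-way ANOVA with LSD post-hoc comparisons.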

MC3T3-E1 [9] = test: Increase in BMP2 expression in mouse MC3T3-E1 cells expressing pBMP2delta3 mutant at 1 uM after 4 hrs by luciferase method relative to control; type: functional, cell-based
Method in brief: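 MC3T3-E1 cells transfected with BMP-2 promoter–luciferase constructs (full promoter or deletions), treated with 1 μm or vehicle for 4 h; Dual-Luciferase assay; means ± S.D.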

Osteoblast [10] = test: Effect on growth differentiation factor 10 gene expression in rat primary osteoblast cells assessed as expression ratio of treated to untreated control by microarray analysis; type: functional; method in brief: as §2
[11] = Reversal of increase in BMP2 expression in mouse MC3T3-E1 cells expressing pBMP2/mERE mutant at 1 uM after 4 hrs by luciferase method; type: functional, cell-based
Osteoblast [12] = test: Effect on transforming growth factor beta 3 gene expression in rat primary osteoblast cells assessed as expression ratio of treated to untreated control by microarray analysis; type: functional; method in brief: as §2
[13] = Reversal of increase in pBMP2 expression in rat primary osteoblast cells transfected with dominant-negative mutant Src expression vector at 1 uM by luciferase method; type: functional, cell-based
[14] = target: Forkhead box protein O3 (Homo sapiens) (UniProt O43524); test: Induction of FOXO3a activity in human MDA-MB-231 cells; type: cell-based
Chain of Forkhead box protein O3 (Homo sapiens) (O43524 whole entry): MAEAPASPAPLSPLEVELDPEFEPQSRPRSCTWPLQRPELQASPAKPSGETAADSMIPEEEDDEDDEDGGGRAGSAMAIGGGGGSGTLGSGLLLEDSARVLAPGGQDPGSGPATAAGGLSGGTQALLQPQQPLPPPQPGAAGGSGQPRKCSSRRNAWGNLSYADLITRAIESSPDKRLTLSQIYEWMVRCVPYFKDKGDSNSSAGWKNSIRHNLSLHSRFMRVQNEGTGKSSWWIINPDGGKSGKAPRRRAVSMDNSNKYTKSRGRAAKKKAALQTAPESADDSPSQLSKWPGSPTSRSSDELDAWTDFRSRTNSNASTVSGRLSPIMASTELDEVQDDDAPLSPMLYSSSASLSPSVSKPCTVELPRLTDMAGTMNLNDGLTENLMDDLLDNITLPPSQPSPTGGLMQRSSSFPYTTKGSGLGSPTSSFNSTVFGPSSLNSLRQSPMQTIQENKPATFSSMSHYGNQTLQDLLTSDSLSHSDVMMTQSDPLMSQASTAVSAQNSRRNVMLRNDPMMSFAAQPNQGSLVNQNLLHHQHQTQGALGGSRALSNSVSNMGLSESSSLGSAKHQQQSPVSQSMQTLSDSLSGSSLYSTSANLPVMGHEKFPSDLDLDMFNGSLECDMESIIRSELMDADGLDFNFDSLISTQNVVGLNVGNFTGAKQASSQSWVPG

MC3T3-E1 [15] = test: Increase in osteocalcin levels in mouse MC3T3-E1 cells at 1 uM after 72 hrs by ELISA; type: functional, cell-based
Method in brief: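 Cells treated with 1 μm for 72 h; osteocalcin or osteopontin in culture medium by sandwich ELISA, HRP-streptavidin/TMB, 450 nm; percent change versus untreated control.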

MG-63 = test: Increase in osteocalcin mRNA levels in human MG63 cells at 1 uM after 72 hrs by RT-PCR; type: functional, cell-based; method in brief: as §1
Osteoblast [16] = test: Effect on integrin alpha 2 gene expression in rat primary osteoblast cells assessed as expression ratio of treated to untreated control by microarray analysis; type: functional; method in brief: as §2
Osteoblast [17] = test: Effect on procollagen 3 alpha 1 gene expression in rat primary osteoblast cells assessed as expression ratio of treated to untreated control by microarray analysis; type: functional; method in brief: as §2
[18] = target: T1, Estrogen receptor (Mus musculus) (UniProt P19785); test: Increase in DNA-binding activity of ERalpha in nuclear extracts of mouse MC3T3-E1 cells by electrophoretic mobility shift assays; type: cell-based
T1 sequence (whole entry): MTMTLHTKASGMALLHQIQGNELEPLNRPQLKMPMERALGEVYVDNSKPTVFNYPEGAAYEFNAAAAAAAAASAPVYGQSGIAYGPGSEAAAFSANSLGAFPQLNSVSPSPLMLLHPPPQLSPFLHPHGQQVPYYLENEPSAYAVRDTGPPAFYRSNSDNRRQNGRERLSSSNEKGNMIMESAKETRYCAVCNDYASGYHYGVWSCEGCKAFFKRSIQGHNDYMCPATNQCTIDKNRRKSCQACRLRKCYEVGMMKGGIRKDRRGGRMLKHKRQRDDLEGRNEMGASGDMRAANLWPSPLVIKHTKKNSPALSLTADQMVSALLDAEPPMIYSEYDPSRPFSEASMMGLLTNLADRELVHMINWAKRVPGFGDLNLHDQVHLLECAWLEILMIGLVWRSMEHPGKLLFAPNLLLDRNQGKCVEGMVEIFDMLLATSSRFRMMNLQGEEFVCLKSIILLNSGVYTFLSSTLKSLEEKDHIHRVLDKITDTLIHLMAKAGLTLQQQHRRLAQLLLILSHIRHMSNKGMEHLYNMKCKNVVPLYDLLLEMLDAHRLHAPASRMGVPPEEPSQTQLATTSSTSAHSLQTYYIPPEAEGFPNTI
Method in brief: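 MC3T3-E1 nuclear extracts incubated with 32P end-labeled ERα probe for 20 min at room temperature in 20 μl; 5-fold unlabeled competitor for specificity; 5% nondenaturing PAGE in Tris-borate-EDTA pH 8.3, autoradiography at –70 °C.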

Osteoblast [19] = test: Inhibition of etoposide-induced apoptosis in rat primary osteoblast cells after 24 hrs by flow cytometry; type: functional, cell-based
Method in brief: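 Cells washed in PBS, held 30 min in 0.5% Triton X-100/PBS/0.05% RNase A, then propidium iodide (50 μg/ml) added and kept on ice 15–30 min. Apoptosis is the hypodiploid fraction below the G0/G1 peak, by flow cytometry. Run in triplicate and repeated on three occasions.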

Osteoblast [20] = test: Effect on platelet derived growth factor alpha gene expression in rat primary osteoblast cells assessed as expression ratio of treated to untreated control by microarray analysis; type: functional; method in brief: as §2
[21] = target: Forkhead box protein O3 (Homo sapiens) (UniProt O43524); test: Inhibition of IGF-induced FOXO3a phosphorylation at Thr32 residue in human MDA-MB-231 cells by Western blot; type: cell-based
Method in brief: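 MDA-MB-231 breast cancer cells, control or resveratrol-treated, then exposed or not to IGF. Lysates resolved by SDS-PAGE, transferred to nitrocellulose, probed with specific primary and secondary antibodies, and detected by ECL. Membranes stripped and reprobed where indicated.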

Osteoblast [22] = test: Effect on procollagen 1 alpha 2 gene expression in rat primary osteoblast cells assessed as expression ratio of treated to untreated control by microarray analysis; type: functional; method in brief: as §2
Osteoblast [23] = test: Effect on scavenger receptor B2 gene expression in rat primary osteoblast cells assessed as expression ratio of treated to untreated control by microarray analysis; type: functional; method in brief: as §2

Activity [6]: Active
Activity [14]: Active
Activity [18]: Active
Activity [21]: Active
Compound: Oc1ccc(/C=C/c2cc(O)cc(O)c2)cc1 [RESVERATROL]
Ratio (Osteoblast [1]): 2.63
Activity (MC3T3-E1 [2]): Active
Ratio (Osteoblast [3]): 3.76
Activity [4]: Active
Activity (MDA-MB-231 [5]): Active
Ratio (Osteoblast [7]): 8.63
Activity (MDA-MB-231 [8]): 85%
Activity (MC3T3-E1 [9]): inactive
Ratio (Osteoblast [10]): 0.93
Activity [11]: 80%
Ratio (Osteoblast [12]): 2.56
Activity [13]: Active
Activity (MC3T3-E1 [15]): Active
Activity (MG-63): Active
Ratio (Osteoblast [16]): 2.24
Ratio (Osteoblast [17]): 4.41
Activity (Osteoblast [19]): Active
Ratio (Osteoblast [20]): 4.34
Ratio (Osteoblast [22]): 8.24
Ratio (Osteoblast [23]): 0.65
